In ChEMBL document CHEMBL1134482, “Ether phospholipid-AZT conjugates possessing anti-HIV and antitumor cell activity. Synthesis, conformational analysis, and study of their thermal effects on membrane bilayers” (J Med Chem, 2001):

Key:
[1] = system: CCRF-CEM; test: Concentration required to protect CEM/0 cells against the cytopathicity of HIV-1 by 50%.; format: functional, cell-based; conditions: Homo sapiens
Outline: (§1)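 CEM cells (wild-type, or TK-deficient for the HIV-2 CEM/TK- line) were infected with HIV-1 or HIV-2. EC50 was taken as the concentration protecting the cells from virus-induced cytopathicity by 50%. Values are averages of at least two separate experiments.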

[2] = system: CEM-TK(-); test: Concentration required to protect CEM/TK cells against the cytopathicity of HIV-2 by 50%; format: functional, cell-based; conditions: Homo sapiens; outline: as §1
[3] = system: L1210/TK-; test: Inhibitory effect of compound on the proliferation of murine leukemia cells L1210/TK-; format: functional, cell-based; conditions: Mus musculus
Outline: (§2)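 Murine L1210/0, L1210/TK- leukemia cells or FM3A/0 mammary carcinoma cells were incubated with the compound for 2 days at 37 °C. IC50 was the concentration reducing the total number of viable cells by 50%.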

[4] = system: CCRF-CEM; test: Concentration required to reduce CEM/0 cell viability by 50%; format: functional; conditions: Homo sapiens
Outline: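 Uninfected CEM/0 T-lymphocytes were exposed to the compound. CC50 was the concentration reducing CEM cell viability by 50%. Values are averages of at least two separate experiments.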

[5] = system: L1210; test: Inhibitory effect of compound on the proliferation of murine leukemia cells L1210/0.; format: functional, cell-based; conditions: Mus musculus; outline: as §2
[6] = system: MOLT-4; test: Inhibitory effect of compound on the proliferation of human T-lymphocyte cells Molt4/C8; format: functional, cell-based
Outline: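 Human Molt4/C8 T-lymphoblast cells were incubated with the compound for 3 days at 37 °C. IC50 was the concentration cutting the total viable cell number by 50%.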

[7] = system: FM3A; test: Inhibitory effect of compound on the proliferation of murine mammary carcinoma cells FM3A/0; format: functional, cell-based; conditions: Mus musculus; outline: as §2
[8] = system: CCRF-CEM; test: Concentration required to protect CEM/0 cells against the cytopathicity of HIV-2 by 50%.; format: functional, cell-based; conditions: Homo sapiens; outline: as §1

| SMILES | EC50 [1] [µM] | EC50 [2] [µM] | IC50 [3] [µM] | CC50 [4] [µM] | IC50 [5] [µM] | IC50 [6] [µM] | IC50 [7] [µM] | EC50 [8] [µM] |
| --- | --- | --- | --- | --- | --- | --- | --- | --- |
| CCCCCCCCCCCCCCCCOP(=O)(O)OCC1OC(n2cc(C)c(=O)[nH]c2=O)CC1N=[N+]=[N-] (stereo not drawn) | 0.58 | > 50 | 165 | 161 | 12.5 | 144 | 133 | 1 |
| Cc1cn([C@H]2C[C@H](N=[N+]=[N-])[C@@H](CO)O2)c(=O)[nH]c1=O [ZIDOVUDINE] | 0.0064 | > 100 | > 500 | > 500 | 6.18 | 62.8 | 203 | – |
| CCCCCCCCCCCCCCCCOCC(COP(=O)(O)OCC1OC(n2cc(C)c(=O)[nH]c2=O)CC1N=[N+]=[N-])OC (stereo not drawn) | 0.065 | > 10 | 33.6 | 34.3 | 0.98 | 21.4 | 68.4 | 0.08 |
